Compound activity as filed in PubChem.
Compounds with a hit are over-represented: about 3.3% of the library has one in this group of screens.
5-HT1A blocker – blocks the human serotonin 5-HT1a receptor; P08908; CHO 5-HT1a Ga15 NFAT-bla reporter, antagonist mode; inhibition, % at 10 µM; 62,000 compounds, 0.68% hits; AID 612;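 active = inhibition above the mean of all tested compounds plus 3 SD, cut at about 43% in these data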;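 note: receptor stimulated by 5-CT agonist at 100 nM near EC80; beta-lactamase reporter measured by ratiometric fluorescence of a cleavable substrate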
Target sequence (P08908 whole entry, looked up): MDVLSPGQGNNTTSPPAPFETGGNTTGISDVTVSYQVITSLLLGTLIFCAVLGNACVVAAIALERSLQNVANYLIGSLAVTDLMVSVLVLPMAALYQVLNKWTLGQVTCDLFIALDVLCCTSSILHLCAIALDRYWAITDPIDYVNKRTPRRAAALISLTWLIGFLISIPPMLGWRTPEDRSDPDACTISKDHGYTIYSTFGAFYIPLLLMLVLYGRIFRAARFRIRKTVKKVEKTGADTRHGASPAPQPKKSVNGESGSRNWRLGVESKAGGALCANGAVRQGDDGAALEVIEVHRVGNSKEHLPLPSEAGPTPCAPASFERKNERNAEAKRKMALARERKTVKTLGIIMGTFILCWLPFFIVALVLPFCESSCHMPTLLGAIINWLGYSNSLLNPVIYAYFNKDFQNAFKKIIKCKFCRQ
5HT1E antag – blocks the human 5-HT1E serotonin receptor. P28566. CHO 5-HT1E Ga15 NFAT-bla reporter, FRET, antagonist. inhibition, % at 6 µM. 65,000 compounds, 0.99% hits. AID 571;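 active = inhibition above a set limit, the mean inhibition across every tested compound plus 3 SD, cut at about 29% in these data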;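 note: signal is the 460 over 535 nm emission ratio of beta-lactamase substrate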
HEK293 NFkB inh – inhibitors of the PMA/ionomycin-induced NF-kB reporter in HEK293 cells | HEK-293 NF-kB luciferase reporter, luminescence | inhibition, % at 3 µM | 62,000 compounds, 0.21% hits | AID 465;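 active = inhibition above the mean of all tested compounds plus 3 SD, cut at about 40% in these data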
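Signal: luciferase luminescence; Material: HEK-293 cells with stable firefly luciferase reporter driven by four HIV NF-kB elements; Probe or stimulus: PMA with ionomycin; Replication: tested once; Times: 1 h compound pretreatment, then 16 h stimulation at 37 °C, 5% CO2; Benchmarks: DMSO and 10 µM reference inhibitor; Evaluation: per-plate % inhibition versus controls.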
Jurkat viability – reduces viability or proliferation of Jurkat cells; 56,000 compounds, 1.2% hits; Jurkat E6.1 viability, ATP luminescence, 48 h; inhibition, % at 4 µM;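 active = inhibition above the mean inhibition of all tested compounds plus 3 SD, cut at about 28% in these data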
5HT1a ag – 5-HT1a (human) receptor agonism | P08908 | CHO 5-HT1a Ga15 NFAT-bla reporter, FRET ratio; 0% basal, 100% maximal reference agonist | activation, % at 10 µM | 65,000 compounds, 0.56% hits;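 active = activation above the screen-wide mean activation plus 3 SD, cut at about 19% in these data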
HTR1E agonist – agonists of human 5-HT1E serotonin receptor; 65,000 compounds, 0.69% hits; P28566; CHO 5-HT1E Ga15 NFAT-bla reporter, FRET; 0% DMSO wells, 100% control agonist wells; activation, % at 6 µM;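 active = activation above a set limit, the screen-wide mean activation plus 3 SD, cut at about 8.5% in these data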
Of the large screens only hits and unclear results are named; the others gave an inactive call.

CN1C=CC(=C2C(=O)c3ccccc3C2=O)C=C1	none
CN1CCN(c2nc(-c3ccncc3)nc3ccccc23)CC1	HTR1E agonist 9.1
Cc1ccc(-c2nn(C)c(=O)c3ccccc23)cc1S(=O)(=O)NCCO	5HT1E antag 29
Cc1c(NC(=O)Nc2ccc(Cl)c(Cl)c2)c(=O)n(-c2ccccc2)n1C	none
CC(C)c1nc(SCc2c(F)cccc2Cl)c2c(=O)n(C)c(=O)n(C)c2n1	none
c1ccc(-n2ncc3c(N4CCN(c5ccccn5)CC4)nc(N4CCOCC4)nc32)cc1	none
COc1ccc(-c2cc(CCCC(=O)NCCc3ccc(OC)cc3OC)no2)cc1	HTR1E agonist 12
Cn1c(C(=O)NCCc2c[nH]c3ccccc23)cc2sccc21	Jurkat viability 62
COC(=O)c1ccc(-c2sc3nc(N4CCOCC4)c4c(c3c2N)CCCC4)o1	5HT1a ag 25 (no result: 5-HT1A blocker, HEK293 NFkB inh, Jurkat viability)
Cn1c(Cl)cnc1C1CC(=O)c2cc(Cl)ccc2O1 (configuration not stated)	none (no result: 5-HT1A blocker, HEK293 NFkB inh, Jurkat viability)
O=C(NCc1ccco1)C(C(=O)c1ccc(F)cc1)n1ccccc1=O (configuration not stated)	none
Cc1ccc(-c2csc3ncn(-n4c(C)ccc4C)c(=O)c23)o1	none
CCOc1ccccc1N1CCN(CC(O)COc2ccc3c(C)cc(=O)oc3c2)CC1 (configuration not stated)	5-HT1A blocker 89 (no result: Jurkat viability)
COc1cccc(-n2c(SCC(=O)Nc3cc(C)on3)nc3c([nH]c4ccccc43)c2=O)c1	5HT1E antag 32
O=C(CCCN1Cc2ccccc2C1)c1ccc(F)cc1	5HT1a ag 21.9
COc1ccc(Cn2nnc3c(=O)[nH]c(C(=O)NCCc4ccc(F)cc4)nc32)cc1OC	none
Cn1c(=O)c2c(nc(CN3CCN(C(=O)c4ccco4)CC3)n2Cc2ccccc2F)n(C)c1=O	none
CCc1c(C)nc2ncnn2c1NCCc1ccc(OC)c(OC)c1	none
COc1ccccc1N1CCN(C(=O)c2c(-c3ccccc3Cl)noc2C)CC1	none
CN(C)c1ccc(C2C=C(c3ccc(Cl)cc3OC(F)F)Nc3ncnn32)cc1 (configuration not stated)	Jurkat viability 60, 5HT1a ag 28
O=C(Nc1ccc(S(=O)(=O)C(F)F)cc1)c1cccc(S(=O)(=O)N2CCOCC2)c1	5HT1a ag 20.4
Cn1c(=O)c2c(nc(SCc3cccnc3)n2Cc2ccccc2)n(C)c1=O	none
CCCC1=C(C(=O)OCC)C(c2ccc(NC(C)=O)cc2)NC(=O)N1 (configuration not stated)	none
Cc1ccccc1OCCCN1CCCC1	none
O=C(NCCc1c[nH]c2ccccc12)c1c(Cl)nc2sccn12	5HT1E antag 33 (no result: Jurkat viability)
Cc1nn(-c2ccccc2)c(C)c1NS(=O)(=O)c1ccccc1	5HT1E antag 36
CC(C)Cc1nc(N2CCOCC2)c(C#N)c2c1COC(C)(C)C2	none (no result: 5-HT1A blocker, HEK293 NFkB inh, Jurkat viability)
Cc1cc(NC(=O)c2cc(-c3ccncc3)nc3c(C)cccc23)no1	Jurkat viability 78.5
CCOC(=O)N1CCC(Nc2c(N3CCN(c4cc(Cl)ccc4C)CC3)c(=O)c2=O)CC1	5HT1a ag 64.5
COC(=O)C1=C(C)N(c2ccc(S(N)(=O)=O)cc2)C(=O)C1	none (no result: Jurkat viability)
CCOC(=O)N1CCN(C(=O)CN(c2ccc(OCc3ccccc3)cc2)S(C)(=O)=O)CC1	none
COc1ccc(-n2nnnc2-c2cccc(OC)c2)cc1	5HT1E antag 35, Jurkat viability 78
COc1cccc(C(=O)OCn2nnc3ccccc3c2=O)c1OC	5HT1E antag 33.1
CCOc1ccc(-c2cc(CCCC(=O)Nc3cccc(OC)c3)no2)cc1	Jurkat viability 91
CC(=O)Nc1nc(CC(C)C)cc(-c2ccco2)c1C#N	none
Cc1cccc2cc(CN(Cc3nnnn3C3CCCC3)C3CCCCC3)c(=O)[nH]c12	5HT1E antag 33
COC(=O)C1=C(C)N(c2ccc(Cl)c(Cl)c2)C(=O)C1	Jurkat viability 64
CCCN1C=CC(=C2C(=O)c3ccccc3C2=O)C=C1	HEK293 NFkB inh 86
